Published values from different studies.
Compare with care: the assays were run in different laboratories.
Target: Beta-1 adrenergic receptor (ADRB1, Homo sapiens, UniProt P08588)

SMILES	assay	conditions	measurement	result
Cc1c(N2CCNCC2)nc2ccc(Br)cc2c1C(=O)NC[C@H](CCC(=O)O)c1ccccc1Cl	ligand displacement	10 µM	inhibition	12.6%
COc1ccc(S(=O)(=O)N2CCCCC2)cc1C	ligand displacement, radioligand	10 µM	inhibition	< 30%
Clc1ccc2c(C3CCN(CCc4c[nH]c5ccccc45)CC3)c[nH]c2c1	ligand displacement, radioligand	10 µM	inhibition	84%
O=C(Nc1cccnn1)N1CCN([C@@H]2CCOc3cc(C(F)(F)F)ccc32)CC1	cell-free assay	20 µM	inhibition	27%
c1ccc(C(NCCNC(c2ccccc2)c2ccccc2)c2ccccc2)cc1	cell-free assay	10 µM	inhibition	31%
CC(C)N1CCC[C@H]1CNC(=O)c1cn(C2CCCC2)c(=O)c2c1c1ccccc1n2C	ligand displacement, radioligand	10 µM	inhibition	24%
Cn1cncc1[C@@](O)(COc1ccc(C#N)cc1-c1ccc(OC(F)(F)F)cc1)c1ccc(C#N)cc1	ligand displacement	10 µM	inhibition	-16.5%
COCc1c(-c2cc3cc(C)cc(OC)c3s2)c2c(N)ncnn2c1CN1CCNC(=O)C1	ligand displacement, radioligand	10 µM	inhibition	2%
CN(CCN1CCC(OC(=O)Nc2ccccc2-c2ccccc2)CC1)C(=O)c1ccc(CN2CCC(C(N)=O)CC2)cc1	ligand displacement, radioligand	1 µM	inhibition	14%
C[C@H](C(=O)N[C@H]1COc2ccccc2[C@@H]1S(C)(=O)=O)c1ccc(F)cc1	cell-free assay	10 µM	inhibition	3%
Nc1ncc(-c2nc(N3CCOCC3)nc(N3CCOCC3)n2)c(C(F)F)n1	cell-free assay, radioligand	10 µM	remaining signal	93.2%
